The target in data set [1] is T1, FASN (Gallus gallus, UniProt P12276). As to the kind of experiment: FASN overall reaction inhibition. The class given is biochemical, chicken. A digest of the protocol:
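Overall reaction of purified chicken liver FASN at 37 °C, read as initial rate of NADPH absorbance loss at 340 nm. The test compound was added before the last substrate, which started the reaction; DMSO was below 0.5% (v/v). Relative activity was Ai/A0 × 100%. IC50 came from a plot of relative activity versus concentration. Single-point data at 10.0 μM are mean ± SD, n = 3 independent experiments.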

In data set [2] the test system is MDA-MB-231. The data set can be described thus: cell viability assay. The data set is classed as cell-based. Conditions: Homo sapiens, MDA-MB-231, 24 h, read-out: IC50, cell viability. The essentials:
(§1)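 Cells were grown in DMEM with 10% FBS at 37 °C and 5% CO2. They were seeded at 1 × 10^6 cells/mL and allowed to attach overnight before treatment. Medium was then replaced with drug-free medium containing CCK-8 reagent, incubated 1 h at 37 °C, and read at 450 nm. Six replicates were run on three separate occasions.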

For data set [3], the target named is FASN KR domain (β-ketoacyl reduction) (Gallus gallus, UniProt P12276). The data set can be described thus: β-ketoacyl reduction partial reaction of FASN. The data set is classed as biochemical, chicken. Conditions: 10.0 μM phloretin. A digest of the protocol:
(§2)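 Chicken liver FASN was purified by two-step ammonium sulfate precipitation, DEAE-cellulose and Blue-Sepharose chromatography, and stored at −70 °C. Partial reactions (β-ketoacyl reduction, enoyl reduction, AcAc-CoA reduction) were run at 37 °C after 10 min equilibration. The test compound was at 10.0 μM, with DMSO below 0.5% (v/v). Initial velocity came from the NADPH decrease at 340 nm. Relative activity was Ai/A0 × 100%, given as mean ± SD of three independent experiments.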

For data set [4], the system named is intracellular TG content in breast cancer cells (MDA-MB-231, MCF-7). As to the kind of experiment: triglyceride. The data set is classed as cell-based, human. Conditions: 24 h, p < 0.001.
The target in data set [5] is T1, FASN. As to the kind of experiment: enzyme kinetics study. The data set is classed as biochemical, chicken. The note with it: for Ki: Inhibition constant K is. The essentials:
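Purified chicken FASN, overall reaction at 340 nm (NADPH). One substrate was varied with the others fixed. Ac-CoA varied with Mal-CoA 10 μM and NADPH 35 μM, test compound 0–5.86 μM. Mal-CoA varied with Ac-CoA 3 μM and NADPH 35 μM, test compound 0–6.88 μM. NADPH varied with Ac-CoA 3 μM and Mal-CoA 10 μM, test compound 0–9.12 μM. Lineweaver–Burk plots; Kis/Kii from secondary plots; points are means of 2–5 experiments.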

For data set [6] the following is noted: ref number not given, cited from earlier work.
In data set [7] the target is FASN ER domain (enoyl reduction) (Gallus gallus, UniProt P12276). The data set can be described thus: enoyl reduction partial reaction of FASN. Conditions: 10.0 μM phloretin. The data set is classed as biochemical, chicken. A digest of the protocol: as §2
Sequence of FASN ER domain (enoyl reduction) (P12276 2-2512 limits assumed): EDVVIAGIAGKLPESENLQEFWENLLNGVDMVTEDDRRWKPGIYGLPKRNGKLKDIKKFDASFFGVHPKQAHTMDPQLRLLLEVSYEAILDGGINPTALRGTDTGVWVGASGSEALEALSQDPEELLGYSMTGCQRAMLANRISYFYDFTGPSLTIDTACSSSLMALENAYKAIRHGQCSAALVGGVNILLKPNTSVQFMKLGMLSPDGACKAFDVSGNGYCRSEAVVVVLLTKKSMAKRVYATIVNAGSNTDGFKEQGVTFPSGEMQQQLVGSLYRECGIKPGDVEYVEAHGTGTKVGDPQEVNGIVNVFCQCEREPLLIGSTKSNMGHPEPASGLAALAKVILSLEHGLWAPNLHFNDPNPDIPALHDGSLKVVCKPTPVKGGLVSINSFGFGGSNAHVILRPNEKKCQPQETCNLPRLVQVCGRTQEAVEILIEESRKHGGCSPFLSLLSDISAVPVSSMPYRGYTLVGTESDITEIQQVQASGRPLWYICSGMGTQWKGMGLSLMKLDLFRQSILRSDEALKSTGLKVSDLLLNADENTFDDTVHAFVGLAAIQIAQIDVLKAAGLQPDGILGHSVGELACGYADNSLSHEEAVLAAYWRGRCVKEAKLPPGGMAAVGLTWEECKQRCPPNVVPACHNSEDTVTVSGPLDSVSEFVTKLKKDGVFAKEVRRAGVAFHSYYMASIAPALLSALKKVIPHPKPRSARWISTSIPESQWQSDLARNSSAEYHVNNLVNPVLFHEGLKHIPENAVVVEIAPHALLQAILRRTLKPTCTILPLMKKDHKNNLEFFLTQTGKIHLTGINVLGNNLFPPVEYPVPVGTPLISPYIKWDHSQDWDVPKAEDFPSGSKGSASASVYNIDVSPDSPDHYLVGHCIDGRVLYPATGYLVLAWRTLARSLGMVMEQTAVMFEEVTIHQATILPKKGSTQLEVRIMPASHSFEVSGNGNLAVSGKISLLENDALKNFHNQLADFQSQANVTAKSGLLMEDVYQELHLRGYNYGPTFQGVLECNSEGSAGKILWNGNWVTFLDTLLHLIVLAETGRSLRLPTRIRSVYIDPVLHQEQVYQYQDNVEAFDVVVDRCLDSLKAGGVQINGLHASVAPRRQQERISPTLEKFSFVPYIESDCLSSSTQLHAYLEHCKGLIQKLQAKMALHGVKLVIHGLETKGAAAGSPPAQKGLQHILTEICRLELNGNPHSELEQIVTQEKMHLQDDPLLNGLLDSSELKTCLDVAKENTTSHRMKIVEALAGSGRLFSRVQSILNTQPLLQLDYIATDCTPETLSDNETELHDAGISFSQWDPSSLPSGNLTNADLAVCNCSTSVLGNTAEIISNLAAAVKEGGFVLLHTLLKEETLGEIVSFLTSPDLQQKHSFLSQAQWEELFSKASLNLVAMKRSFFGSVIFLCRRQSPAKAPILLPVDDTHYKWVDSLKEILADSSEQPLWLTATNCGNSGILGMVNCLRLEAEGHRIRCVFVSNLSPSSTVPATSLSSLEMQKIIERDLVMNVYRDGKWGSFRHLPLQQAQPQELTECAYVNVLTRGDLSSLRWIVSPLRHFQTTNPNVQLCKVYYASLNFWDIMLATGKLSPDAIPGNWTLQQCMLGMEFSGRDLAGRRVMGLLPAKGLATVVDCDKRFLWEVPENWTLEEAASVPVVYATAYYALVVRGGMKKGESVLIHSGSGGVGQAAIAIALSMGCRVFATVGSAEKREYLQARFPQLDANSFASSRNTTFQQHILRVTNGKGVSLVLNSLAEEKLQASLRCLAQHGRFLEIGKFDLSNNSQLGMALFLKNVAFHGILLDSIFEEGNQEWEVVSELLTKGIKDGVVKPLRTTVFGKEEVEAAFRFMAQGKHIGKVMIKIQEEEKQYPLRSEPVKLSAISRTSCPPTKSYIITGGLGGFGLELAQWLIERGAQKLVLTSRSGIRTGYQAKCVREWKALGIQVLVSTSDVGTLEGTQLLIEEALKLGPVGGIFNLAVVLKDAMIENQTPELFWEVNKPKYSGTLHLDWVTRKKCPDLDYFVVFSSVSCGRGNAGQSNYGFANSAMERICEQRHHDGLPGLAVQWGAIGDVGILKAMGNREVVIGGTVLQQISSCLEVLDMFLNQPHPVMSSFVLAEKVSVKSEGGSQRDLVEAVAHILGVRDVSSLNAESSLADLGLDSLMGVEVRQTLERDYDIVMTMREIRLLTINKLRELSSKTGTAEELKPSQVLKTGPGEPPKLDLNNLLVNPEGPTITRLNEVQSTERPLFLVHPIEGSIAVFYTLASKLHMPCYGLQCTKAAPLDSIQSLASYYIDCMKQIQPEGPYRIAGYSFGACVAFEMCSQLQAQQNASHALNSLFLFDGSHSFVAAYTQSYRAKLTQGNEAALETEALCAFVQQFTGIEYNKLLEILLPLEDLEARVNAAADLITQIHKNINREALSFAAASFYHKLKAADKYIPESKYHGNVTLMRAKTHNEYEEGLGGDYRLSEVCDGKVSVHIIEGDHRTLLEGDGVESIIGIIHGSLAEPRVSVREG
Data set [8] deals with T1, FASN. The data set can be described thus: time-dependent. The class given is biochemical, chicken. The essentials: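 FASN was incubated at 25 °C with various test compound concentrations. Aliquots taken at set intervals were assayed for residual overall activity. kobs came from ln(At/A0) = −kobs·t. For substrate protection, Ac-CoA, Mal-CoA or NADPH (10 μM each) was present during inactivation, compared with no substrate. In a separate series, FASN (0.60 μM) was preincubated with 6.6 μM test compound plus rising Ac-CoA, and 1/kobs was plotted against Ac-CoA.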

For data set [9], the system named is MCF-7. As to the kind of experiment: cell viability assay. The data set is classed as cell-based. Conditions: Homo sapiens, MCF7, 24 h, read-out: IC50, cell viability. The essentials: as §1
The target of data set [10] is FASN (MAT, KR, DH, ER domains and ACP; AcAc-CoA reaction) (Gallus gallus, UniProt P12276). The data set can be described thus: AcAc-CoA reduction reaction of FASN. The class given is biochemical, chicken. Conditions: 10.0 μM phloretin. A digest of the protocol:
as §2

The target of data set [11] is intracellular FASN in breast cancer cells (MDA-MB-231, MCF-7) (Homo sapiens, UniProt P49327). As to the kind of experiment: intracellular FASN activity assay. The data set is classed as cell-based. A digest of the protocol: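 After 24 h exposure, cells were trypsinized, washed three times and resuspended in cold PBS. They were sonicated at 4 °C and spun at 12,000 g for 15 min at 4 °C. Supernatant was assayed in 25 mM K-phosphate (pH 7.0) with 0.25 mM EDTA, 0.25 mM DTT, 30 μM Ac-CoA and 350 μM NADPH. Background A340 was read for 60 s, then Mal-CoA was added and FAS-dependent NADPH oxidation read for 60 s more. Mean ± SD, n = 3; ANOVA with Tukey.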
Sequence of intracellular FASN in breast cancer cells (MDA-MB-231, MCF-7) (P49327 whole entry): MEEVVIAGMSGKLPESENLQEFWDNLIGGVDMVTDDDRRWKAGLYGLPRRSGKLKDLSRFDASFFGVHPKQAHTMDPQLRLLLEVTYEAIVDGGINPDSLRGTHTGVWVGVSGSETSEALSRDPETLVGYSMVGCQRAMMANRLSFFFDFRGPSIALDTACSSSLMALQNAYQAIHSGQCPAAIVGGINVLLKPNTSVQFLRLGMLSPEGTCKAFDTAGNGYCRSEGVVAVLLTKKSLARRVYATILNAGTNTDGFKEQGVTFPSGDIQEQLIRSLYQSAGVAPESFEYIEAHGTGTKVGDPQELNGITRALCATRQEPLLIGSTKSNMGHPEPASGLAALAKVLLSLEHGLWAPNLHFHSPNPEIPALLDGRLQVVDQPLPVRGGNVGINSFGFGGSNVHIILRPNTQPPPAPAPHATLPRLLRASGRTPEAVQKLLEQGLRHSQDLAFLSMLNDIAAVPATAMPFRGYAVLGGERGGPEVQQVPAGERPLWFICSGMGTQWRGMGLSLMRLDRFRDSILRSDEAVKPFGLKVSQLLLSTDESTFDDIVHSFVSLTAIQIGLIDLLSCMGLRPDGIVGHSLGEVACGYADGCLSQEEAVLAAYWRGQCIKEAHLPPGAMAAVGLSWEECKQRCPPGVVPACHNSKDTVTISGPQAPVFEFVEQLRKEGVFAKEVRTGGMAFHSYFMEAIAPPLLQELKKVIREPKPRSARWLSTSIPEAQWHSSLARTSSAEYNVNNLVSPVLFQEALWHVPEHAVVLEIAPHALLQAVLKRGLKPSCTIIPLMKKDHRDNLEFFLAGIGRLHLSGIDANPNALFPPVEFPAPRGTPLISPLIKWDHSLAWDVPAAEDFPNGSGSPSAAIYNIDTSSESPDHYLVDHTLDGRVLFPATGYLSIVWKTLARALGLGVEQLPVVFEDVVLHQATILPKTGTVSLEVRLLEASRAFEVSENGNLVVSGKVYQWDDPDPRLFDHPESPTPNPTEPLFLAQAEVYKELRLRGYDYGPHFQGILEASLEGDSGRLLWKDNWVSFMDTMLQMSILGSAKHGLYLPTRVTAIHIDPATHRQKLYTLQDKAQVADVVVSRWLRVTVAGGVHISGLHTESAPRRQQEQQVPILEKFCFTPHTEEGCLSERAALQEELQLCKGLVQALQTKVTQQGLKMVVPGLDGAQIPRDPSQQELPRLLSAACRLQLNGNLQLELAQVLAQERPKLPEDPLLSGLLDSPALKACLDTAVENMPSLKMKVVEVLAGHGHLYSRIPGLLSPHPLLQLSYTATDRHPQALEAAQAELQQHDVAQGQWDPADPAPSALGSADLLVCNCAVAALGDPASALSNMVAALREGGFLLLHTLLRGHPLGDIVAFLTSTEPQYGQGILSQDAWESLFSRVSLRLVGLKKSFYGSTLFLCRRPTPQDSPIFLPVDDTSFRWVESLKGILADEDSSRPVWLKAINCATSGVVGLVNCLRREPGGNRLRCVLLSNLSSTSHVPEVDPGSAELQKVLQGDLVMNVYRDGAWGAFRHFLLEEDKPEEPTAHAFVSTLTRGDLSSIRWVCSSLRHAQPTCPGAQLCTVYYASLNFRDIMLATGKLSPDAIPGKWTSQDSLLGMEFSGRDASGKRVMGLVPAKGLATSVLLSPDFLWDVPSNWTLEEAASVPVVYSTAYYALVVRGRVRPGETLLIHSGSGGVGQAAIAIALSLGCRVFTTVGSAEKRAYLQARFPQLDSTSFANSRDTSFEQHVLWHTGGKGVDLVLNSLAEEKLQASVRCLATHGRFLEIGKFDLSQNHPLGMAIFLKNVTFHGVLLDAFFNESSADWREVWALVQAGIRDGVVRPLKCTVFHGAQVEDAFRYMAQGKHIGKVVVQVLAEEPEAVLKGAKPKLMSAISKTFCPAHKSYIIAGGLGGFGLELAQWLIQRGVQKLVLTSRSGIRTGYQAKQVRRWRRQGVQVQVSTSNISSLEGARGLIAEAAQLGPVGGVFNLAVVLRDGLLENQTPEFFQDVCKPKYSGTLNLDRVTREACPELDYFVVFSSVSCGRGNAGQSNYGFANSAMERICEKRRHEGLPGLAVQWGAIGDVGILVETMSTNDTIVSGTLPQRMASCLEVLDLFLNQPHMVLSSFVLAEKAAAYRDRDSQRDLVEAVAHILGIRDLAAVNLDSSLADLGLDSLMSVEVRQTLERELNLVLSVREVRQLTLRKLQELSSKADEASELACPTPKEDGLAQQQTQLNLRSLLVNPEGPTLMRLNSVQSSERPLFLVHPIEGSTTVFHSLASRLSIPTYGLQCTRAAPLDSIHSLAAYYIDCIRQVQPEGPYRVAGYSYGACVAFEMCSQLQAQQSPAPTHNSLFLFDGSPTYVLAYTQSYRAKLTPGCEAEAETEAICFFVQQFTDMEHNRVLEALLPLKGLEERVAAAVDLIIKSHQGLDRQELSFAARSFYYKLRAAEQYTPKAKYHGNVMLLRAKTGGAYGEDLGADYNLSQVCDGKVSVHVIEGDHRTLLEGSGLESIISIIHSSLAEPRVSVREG

In data set [12] the target is FASN KR domain (Gallus gallus, UniProt P12276). As to the kind of experiment: time-dependent inhibition of the KR domain. The class given is biochemical, chicken.
Sequence of FASN KR domain (P12276 2-2512 limits assumed): as the sequence (P12276 2-2512 limits assumed) above
Data set [13] has as its system FASN expression in MDA-MB-231 and MCF-7 cells. As to the kind of experiment: Western blot analysis of FASN expression in breast cancer cells. The class given is cell-based, human. The note with it: 60–90 μM, 24 h, both cell lines. A digest of the protocol: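 Cells in DMEM/10% FBS were treated 24 h with test compound, washed with PBS, lysed in RIPA and sonicated. Protein was measured by BCA, and 20 μg per lane was run on 8% SDS-PAGE and transferred to PVDF. Membranes were blocked in 5% milk, probed overnight at 4 °C with rabbit monoclonal anti-FASN and anti-β-actin, then an HRP anti-rabbit secondary. Detection was by ECL, with densitometry normalized to β-actin; mean ± SD, n = 3.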
In general terms: In western blotting, separated proteins are transferred to a membrane and probed.

For data set [14], the target named is T1, FASN. Conditions: read-out: IC50, FASN inhibition; literature value; ref number not given; cited from earlier work.

SMILES strings stand for the structures. Where two headings read alike, the source gives them in different places. Bounds are passed on as bounds.

By IC50 is commonly meant the concentration at which inhibition is half-maximal. The inhibition is the relative decrease from the control value, in per cent. In general, Ki refers to a measure of affinity in units of concentration, obtained from inhibition or displacement. Read a high Ki as a looser hold on the target. In general, Cmax refers to the maximum level reached in the sampled fluid or tissue.

T1 sequence (P12276 2-2512 limits assumed): as above
Sequence of FASN (MAT, KR, DH, ER domains and ACP; AcAc-CoA reaction) (P12276 2-2512 limits assumed): as above

Take `O=C(CCc1ccc(O)cc1)c1c(O)cc(O)cc1O` [phloretin, β-(4-hydroxyphenyl)-2,4,6-trihydroxypropiophenone]: the half-inhibitory concentration (IC50) in [1] came out at 4.9 ± 0.66 µM; in data set [2] it was 81.4 µM; in [9], 101 µM. For the same molecule, in data set [1] (read-out: inhibition of overall FASN activity), the inhibition at 10 µM turned out to be 81%. Further, in data set [3], the “β-ketoacyl reduction activity suppressed” value worked out at 3.5%. Moreover, the “cellular TG levels” value in [4] is listed as “marked concentration-dependent reduction”. The Ki stood at 3.46 µM in data set [5] (substrate Ac-CoA) and 5.69 µM in [5] (substrate Mal-CoA). In addition, the Inhibitory manner result in data set [5] (substrate Ac-CoA varied, Mal-CoA 10 μM, NADPH 35 μM) is “Competitive”; in [5] (substrate Mal-CoA varied, Ac-CoA 3 μM, NADPH 35 μM) it was “Mixed competitive and noncompetitive”; in data set [5] (substrate NADPH varied, Ac-CoA 3 μM, Mal-CoA 10 μM), “Uncompetitive”. Also, the “Inhibition constant K ii” value in [5] (substrate Mal-CoA, enzyme–substrate complex) was 9.41 µM; in data set [5] (substrate NADPH), 1.80 µM. Also, in data set [6] (Sprague–Dawley rats, single 100 mg/kg dose), the “time of Cmax postdose” value was 15 min. For the same molecule, the Cmax in [6] (oral doses of 200 and 300 mg/kg) was less than 10 µM. Further, the oral bioavailability in data set [6] (rats, oral and intravenous routes) is recorded as 8.676%. The “enoyl reduction activity suppressed” value in [7] was 4.8%. In data set [8] (Mal-CoA (10 μM) or NADPH (10 μM) vs no substrate), the “decrease of k obs by preincubation with Mal-CoA or NADPH” value was 5–10%. Besides, in [8] (control, same conditions without substrate), the “k obs, FASN inactivation without any substrate” value is 0.070 min^–1. Moreover, the “k obs, overall reaction activity of FASN” value in [8] (phloretin 2 mg/mL, incubated at 25 °C) came to 0.0264 min^–1. In addition, the “k obs, FASN inactivation with Ac-CoA” value in [8] (with Ac-CoA (10 μM)) is reported as 0.025 min^–1. For the same molecule, the “k obs, FASN inactivation with Mal-CoA” value in data set [8] (with Mal-CoA (10 μM)) came out at 0.067 min^–1. For the same molecule, the “k obs, FASN inactivation with NADPH” value in [8] (with NADPH (10 μM)) came to 0.064 min^–1. Further, the “AcAc-CoA reaction activity remained” value in [10] is 91.2%. In addition, in data set [11] (p < 0.01, 24 h, breast cancer cells), the “lowest concentration with significant inhibition of intracellular FASN activity” value is 30 µM. Further, the inhibition at 90 µM in [11] (read-out: maximal inhibition of intracellular FASN enzymatic activity) is greater than 50%. In addition, in [12], the “time-dependent inhibition of KR domain” value was “no time-dependent inhibition was observed”. Moreover, the FASN protein content entry in data set [13] is listed as “significantly decreased”.
With `O=C(O[C@@H]1Cc2c(O)cc(O)cc2O[C@@H]1c1cc(O)c(O)c(O)c1)c1cc(O)c(O)c(O)c1` [EGCG, epigallocatechin gallate, reference compound], the 50% inhibitory concentration (IC50) in [1] (read-out: IC50, FASN overall reaction activity, chicken liver FASN, 37 °C) was 50.5 ± 0.75 µM; in [14] it was 52 µM.
As to `C/C=C/C/C=C/CCC(=O)[C@H]1O[C@H]1C(N)=O` [cerulenin], the concentration for half-maximal inhibition (IC50) in [14] was 89 µM.

(Values after paper PMC12423902 (ACS Omega, 2025).)
